Test results reported in ChEMBL document CHEMBL5705902, “Role of G Protein-Coupled Receptor Kinases 2 and 3 in μ-Opioid Receptor Desensitization and Internalization” (Mol Pharmacol, 2015).
Activity calls are given as the source filed them. The calls are words filed in the database; no cut-off is given here.

What was measured:
[1] = molecular target: Mu-type opioid receptor (Rattus norvegicus) (UniProt P33535); test: Inhibition of MOPr desensitization in wistar rat LC neuron cells assessed as reduction in the morphine induced desensitization at 30 uM incubated for 15 mins; format: functional, cell-based
Target sequence in this assay (P33535 whole entry): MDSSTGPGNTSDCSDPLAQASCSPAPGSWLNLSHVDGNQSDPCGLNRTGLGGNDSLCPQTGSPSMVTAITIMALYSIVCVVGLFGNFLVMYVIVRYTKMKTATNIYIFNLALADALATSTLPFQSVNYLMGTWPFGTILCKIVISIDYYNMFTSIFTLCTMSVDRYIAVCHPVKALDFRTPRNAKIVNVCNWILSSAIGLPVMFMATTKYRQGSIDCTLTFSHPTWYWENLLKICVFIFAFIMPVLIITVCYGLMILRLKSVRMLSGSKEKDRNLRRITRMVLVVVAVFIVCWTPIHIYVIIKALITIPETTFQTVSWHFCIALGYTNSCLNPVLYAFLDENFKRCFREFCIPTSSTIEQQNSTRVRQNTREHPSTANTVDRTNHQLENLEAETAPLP

[2] = molecular target: Mu-type opioid receptor (Rattus norvegicus) (UniProt P33535); test: Inhibition of HA-tagged rat MOPr in HEK293 cells assessed as prevention in DAMGO induced MOPr phosphorylation at Thr370 level at 30 uM preincubated for 30 mins by western blot analysis; format: functional, cell-based
Target sequence in this assay (P33535 whole entry): as above

[3] = molecular target: Mu-type opioid receptor (Rattus norvegicus) (UniProt P33535); test: Inhibition of HA-tagged rat MOPr in HEK293 cells assessed as reduction in DAMGO induced MOPr internalization level at 30 uM preincubated for 30 mins by confocal microscopy analysis; format: functional, cell-based
Outline: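 HA-MOPr HEK 293 cells were prelabeled with anti-HA at 4°C for 1 h, then given inhibitor (30 μM) 30 min at 37°C and DAMGO 10 μM. Cells were stained with a fluorescein secondary and Hoechst and imaged by confocal microscopy (63× oil); repeated 3 times.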
Target sequence in this assay (P33535 whole entry): as above

[4] = molecular target: Ribosomal protein S6 kinase beta-1 (Homo sapiens) (UniProt P23443); test: Inhibition of human S6K1 assessed as remaining activity at 1 uM in presence of 32ATP relative to control
Outline: (§1)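 Express panel of 52 purified human kinases run in vitro. Kinase activity was measured directly by a radioactive filter-binding assay with ³²ATP, at ATP levels at or below each kinase's calculated Km for ATP. The compound was tested at 1 μM. Each assay was run in duplicate, and activity is given as the mean percentage (with S.D.) of activity without inhibitor.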

[5] = molecular target: Ribosomal protein S6 kinase alpha-1 (Homo sapiens) (UniProt Q15418); test: Inhibition of human RSK1 assessed as remaining activity at 1 uM in presence of 32ATP relative to control; outline: as §1
[6] = molecular target: RAC-alpha serine/threonine-protein kinase (Homo sapiens) (UniProt P31749); test: Inhibition of human PKBa assessed as remaining activity at 1 uM in presence of 32ATP relative to control; outline: as §1
[7] = molecular target: Dual specificity protein kinase TTK (Homo sapiens) (UniProt P33981); test: Inhibition of human TTK assessed as remaining activity at 1 uM in presence of 32ATP relative to control; outline: as §1
[8] = molecular target: MAP/microtubule affinity-regulating kinase 3 (Homo sapiens) (UniProt P27448); test: Inhibition of human MARK3 assessed as remaining activity at 1 uM in presence of 32ATP relative to control; outline: as §1
[9] = molecular target: cAMP-dependent protein kinase (PKA) (Homo sapiens) (UniProt P22694+P17612+P22612); test: Inhibition of human PKA assessed as remaining activity at 1 uM in presence of 32ATP relative to control; format: protein assay; outline: as §1
[10] = molecular target: Interleukin-1 receptor-associated kinase 4 (Homo sapiens) (UniProt Q9NWZ3); test: Inhibition of human IRAK4 assessed as remaining activity at 1 uM in presence of 32ATP relative to control; outline: as §1
[11] = molecular target: Calcium/calmodulin-dependent protein kinase type 1 (Homo sapiens) (UniProt Q14012); test: Inhibition of human CAMK1 assessed as remaining activity at 1 uM in presence of 32ATP relative to control
Outline: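 Express screen of 52 purified human kinases run as a radioactive filter-binding assay with 32ATP, at 1 μM inhibitor. ATP was at or below each kinase's calculated Km. Activity is given as percent of the activity without inhibitor. Run in duplicate; mean with S.D.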

[12] = molecular target: Mitogen-activated protein kinase 14 (Homo sapiens) (UniProt Q16539); test: Inhibition of human p38a MAPK assessed as remaining activity at 1 uM in presence of 32ATP relative to control; outline: as §1
[13] = molecular target: Tyrosine-protein kinase SYK (Homo sapiens) (UniProt P43405); test: Inhibition of human SYK assessed as remaining activity at 1 uM in presence of 32ATP relative to control; outline: as §1
[14] = molecular target: Mu-type opioid receptor (Rattus norvegicus) (UniProt P33535); test: Inhibition of MOPr desensitization (unknown origin) assessed as DAMGO induced loss of functional receptor at 30 uM incubated for 15 mins relative to control

Chain of Interleukin-1 receptor-associated kinase 4 (Homo sapiens) (Q9NWZ3 whole entry): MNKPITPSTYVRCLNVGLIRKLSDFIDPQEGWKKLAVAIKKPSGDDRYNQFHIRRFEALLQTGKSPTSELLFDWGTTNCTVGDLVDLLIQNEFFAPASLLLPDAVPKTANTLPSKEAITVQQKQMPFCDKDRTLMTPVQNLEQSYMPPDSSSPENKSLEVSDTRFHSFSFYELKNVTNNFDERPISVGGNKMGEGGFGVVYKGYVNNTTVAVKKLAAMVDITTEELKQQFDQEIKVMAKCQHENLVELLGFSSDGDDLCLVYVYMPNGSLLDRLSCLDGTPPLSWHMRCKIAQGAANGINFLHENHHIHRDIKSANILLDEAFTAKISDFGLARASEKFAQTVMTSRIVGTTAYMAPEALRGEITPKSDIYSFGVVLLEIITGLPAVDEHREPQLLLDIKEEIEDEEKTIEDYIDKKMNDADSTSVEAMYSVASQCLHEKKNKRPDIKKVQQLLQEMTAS
Chain of Ribosomal protein S6 kinase beta-1 (Homo sapiens) (P23443 whole entry, looked up): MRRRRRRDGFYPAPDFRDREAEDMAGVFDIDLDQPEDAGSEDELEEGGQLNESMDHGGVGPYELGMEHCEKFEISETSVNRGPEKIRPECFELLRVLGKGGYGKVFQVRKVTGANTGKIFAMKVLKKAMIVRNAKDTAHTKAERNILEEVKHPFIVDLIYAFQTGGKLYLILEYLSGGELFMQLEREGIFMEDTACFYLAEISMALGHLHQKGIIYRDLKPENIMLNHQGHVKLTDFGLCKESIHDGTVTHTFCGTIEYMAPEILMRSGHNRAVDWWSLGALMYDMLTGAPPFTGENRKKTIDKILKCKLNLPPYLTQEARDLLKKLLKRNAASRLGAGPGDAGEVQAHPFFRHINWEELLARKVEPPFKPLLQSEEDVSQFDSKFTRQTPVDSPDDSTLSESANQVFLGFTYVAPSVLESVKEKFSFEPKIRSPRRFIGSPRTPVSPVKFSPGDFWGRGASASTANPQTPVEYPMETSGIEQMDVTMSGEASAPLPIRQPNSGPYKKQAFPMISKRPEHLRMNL
Chain of Calcium/calmodulin-dependent protein kinase type 1 (Homo sapiens) (Q14012 whole entry, looked up): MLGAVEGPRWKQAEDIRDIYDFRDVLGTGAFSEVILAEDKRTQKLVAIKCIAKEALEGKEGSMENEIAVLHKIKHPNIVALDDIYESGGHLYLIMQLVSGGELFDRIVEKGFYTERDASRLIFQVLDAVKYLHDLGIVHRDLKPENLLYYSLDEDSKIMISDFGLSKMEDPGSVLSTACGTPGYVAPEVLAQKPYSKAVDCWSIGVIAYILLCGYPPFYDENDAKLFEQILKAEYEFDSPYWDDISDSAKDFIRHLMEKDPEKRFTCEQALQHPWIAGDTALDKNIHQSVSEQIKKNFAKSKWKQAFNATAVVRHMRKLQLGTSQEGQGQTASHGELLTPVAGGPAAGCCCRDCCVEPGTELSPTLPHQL
Chain of Mitogen-activated protein kinase 14 (Homo sapiens) (Q16539 whole entry): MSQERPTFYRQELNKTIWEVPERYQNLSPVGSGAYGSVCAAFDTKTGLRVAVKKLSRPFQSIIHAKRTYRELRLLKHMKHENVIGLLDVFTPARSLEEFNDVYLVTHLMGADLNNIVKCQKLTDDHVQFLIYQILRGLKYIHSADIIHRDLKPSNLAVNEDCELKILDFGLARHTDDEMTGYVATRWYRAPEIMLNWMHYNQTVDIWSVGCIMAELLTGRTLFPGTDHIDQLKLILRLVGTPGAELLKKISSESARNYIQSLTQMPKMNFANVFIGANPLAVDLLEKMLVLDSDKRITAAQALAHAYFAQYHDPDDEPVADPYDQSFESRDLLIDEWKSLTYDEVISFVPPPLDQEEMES
Chain of MAP/microtubule affinity-regulating kinase 3 (Homo sapiens) (P27448 whole entry, looked up): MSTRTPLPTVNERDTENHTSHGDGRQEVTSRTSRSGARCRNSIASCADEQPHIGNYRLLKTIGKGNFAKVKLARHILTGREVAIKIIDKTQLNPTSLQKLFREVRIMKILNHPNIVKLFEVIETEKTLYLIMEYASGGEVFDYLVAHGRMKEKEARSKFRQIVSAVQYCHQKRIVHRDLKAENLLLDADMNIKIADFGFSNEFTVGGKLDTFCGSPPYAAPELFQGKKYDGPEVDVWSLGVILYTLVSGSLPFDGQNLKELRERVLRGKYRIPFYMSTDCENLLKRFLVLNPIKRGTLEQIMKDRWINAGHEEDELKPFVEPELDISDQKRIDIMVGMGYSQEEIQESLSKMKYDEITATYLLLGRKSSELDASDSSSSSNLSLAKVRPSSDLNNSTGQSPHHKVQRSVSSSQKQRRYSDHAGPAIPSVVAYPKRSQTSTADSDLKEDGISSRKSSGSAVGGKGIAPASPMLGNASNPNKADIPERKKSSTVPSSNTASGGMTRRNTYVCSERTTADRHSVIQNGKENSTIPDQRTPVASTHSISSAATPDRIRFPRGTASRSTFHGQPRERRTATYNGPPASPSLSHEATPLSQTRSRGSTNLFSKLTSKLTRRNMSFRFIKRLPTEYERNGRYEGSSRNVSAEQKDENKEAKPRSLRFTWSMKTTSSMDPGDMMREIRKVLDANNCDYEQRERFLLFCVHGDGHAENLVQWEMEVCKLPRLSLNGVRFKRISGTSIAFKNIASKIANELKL
Chain of Ribosomal protein S6 kinase alpha-1 (Homo sapiens) (Q15418 whole entry): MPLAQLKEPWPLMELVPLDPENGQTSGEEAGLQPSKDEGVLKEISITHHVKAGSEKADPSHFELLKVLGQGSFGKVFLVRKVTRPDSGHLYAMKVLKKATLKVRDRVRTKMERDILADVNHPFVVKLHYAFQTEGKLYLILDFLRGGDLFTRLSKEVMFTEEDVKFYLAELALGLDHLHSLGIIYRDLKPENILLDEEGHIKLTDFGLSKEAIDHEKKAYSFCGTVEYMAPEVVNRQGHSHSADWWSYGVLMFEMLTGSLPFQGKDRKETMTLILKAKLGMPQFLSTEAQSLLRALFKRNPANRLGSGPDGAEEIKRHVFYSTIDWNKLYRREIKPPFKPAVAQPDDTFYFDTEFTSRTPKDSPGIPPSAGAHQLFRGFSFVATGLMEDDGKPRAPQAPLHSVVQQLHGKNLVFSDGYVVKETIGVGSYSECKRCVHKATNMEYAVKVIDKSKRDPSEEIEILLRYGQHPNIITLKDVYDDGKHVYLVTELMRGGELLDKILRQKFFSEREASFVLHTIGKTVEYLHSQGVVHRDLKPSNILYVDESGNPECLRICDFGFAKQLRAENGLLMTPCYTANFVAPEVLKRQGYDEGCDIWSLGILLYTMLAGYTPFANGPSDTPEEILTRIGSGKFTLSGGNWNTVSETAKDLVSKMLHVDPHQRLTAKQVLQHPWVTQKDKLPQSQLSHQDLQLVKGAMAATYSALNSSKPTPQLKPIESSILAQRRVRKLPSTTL
Chain of RAC-alpha serine/threonine-protein kinase (Homo sapiens) (P31749 whole entry): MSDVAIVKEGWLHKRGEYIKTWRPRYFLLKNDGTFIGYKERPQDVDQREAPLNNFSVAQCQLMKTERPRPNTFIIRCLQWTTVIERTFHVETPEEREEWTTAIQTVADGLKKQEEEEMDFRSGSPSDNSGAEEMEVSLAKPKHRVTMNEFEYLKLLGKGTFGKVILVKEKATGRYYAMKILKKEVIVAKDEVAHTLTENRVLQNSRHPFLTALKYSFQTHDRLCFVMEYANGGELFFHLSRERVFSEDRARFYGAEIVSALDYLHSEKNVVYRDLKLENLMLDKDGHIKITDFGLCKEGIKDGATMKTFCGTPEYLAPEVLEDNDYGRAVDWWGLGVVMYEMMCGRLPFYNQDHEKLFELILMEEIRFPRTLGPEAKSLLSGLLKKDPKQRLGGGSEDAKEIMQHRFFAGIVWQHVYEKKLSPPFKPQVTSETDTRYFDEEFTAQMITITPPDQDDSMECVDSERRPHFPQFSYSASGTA
Chain of Dual specificity protein kinase TTK (Homo sapiens) (P33981 whole entry): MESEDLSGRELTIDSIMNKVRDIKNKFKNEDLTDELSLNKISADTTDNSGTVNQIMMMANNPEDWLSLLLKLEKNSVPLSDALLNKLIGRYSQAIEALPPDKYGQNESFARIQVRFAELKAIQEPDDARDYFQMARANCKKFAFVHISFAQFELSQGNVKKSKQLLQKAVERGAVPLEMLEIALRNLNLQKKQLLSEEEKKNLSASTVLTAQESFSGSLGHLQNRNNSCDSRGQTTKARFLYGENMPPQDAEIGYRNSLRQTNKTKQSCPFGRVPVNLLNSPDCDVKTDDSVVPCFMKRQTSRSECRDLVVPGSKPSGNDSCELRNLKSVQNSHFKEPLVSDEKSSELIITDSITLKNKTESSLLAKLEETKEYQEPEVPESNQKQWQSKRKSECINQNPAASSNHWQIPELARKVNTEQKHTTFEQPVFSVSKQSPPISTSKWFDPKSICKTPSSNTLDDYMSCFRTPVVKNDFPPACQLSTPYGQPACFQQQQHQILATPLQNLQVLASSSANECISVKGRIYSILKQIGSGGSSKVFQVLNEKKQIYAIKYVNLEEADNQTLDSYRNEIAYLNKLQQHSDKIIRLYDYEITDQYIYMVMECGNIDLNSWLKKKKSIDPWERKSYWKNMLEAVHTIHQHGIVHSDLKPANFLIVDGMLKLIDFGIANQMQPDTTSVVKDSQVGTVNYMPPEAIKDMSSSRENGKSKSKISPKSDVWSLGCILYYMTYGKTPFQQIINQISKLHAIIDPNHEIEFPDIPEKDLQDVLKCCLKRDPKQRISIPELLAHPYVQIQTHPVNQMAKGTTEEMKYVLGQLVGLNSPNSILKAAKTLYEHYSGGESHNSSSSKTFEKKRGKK

Cn1c(CNc2cccc(C(=O)NCc3ccccc3C(F)(F)F)c2)nnc1-c1ccncc1
inhibition [1]: Active | inhibition [2]: Active | inhibition [3]: Active | Activity [4]: 47% | Activity [5]: 48% | Activity [6]: 83% | Activity [7]: 89% | Activity [8]: 92% | Activity [9]: 95% | Activity [10]: 96% | Activity [11]: 101% | Activity [12]: 101% | Activity [13]: 103% | inhibition [14]: 59%
